The text below walks through data of ChEMBL document CHEMBL4229342, “Synthesis of novel proxyphylline derivatives with dual Anti-Candida albicans and anticancer activity” (Eur J Med Chem, 2018).

In one series the test system is CCRF-CEM. Kind of series: Antiproliferative activity against human CCRF-CEM cells after 72 hrs by MTT assay. The format is functional, cell-based. Summed up:
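EC50 was derived from a repeat 72 h MTT assay in CCRF-CEM or MCF-7 cells. It is the concentration killing 50% of tumour cells compared with control cells incubated without inhibitor in 0.5% DMSO.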
In general terms: Tetrazolium assays rely on reduction of a dye to a coloured formazan, in cell work by metabolically active cells.

Series [1] has as its system Candida albicans. Kind of series: Effect on dilpoid nuclei level in Candida albicans ATCC 90028 planktonic forms at 16 ug/ml by ethidium bromide staining based gel electrophoresis and confocal laser scanning microscopy. The format is functional, organism-based.
The test system of series [2] is Galleria mellonella. Nature of the series: Toxicity in Candida albicans ATCC 90028 infected Galleria mellonella larvae infected with 20 uM compound pre-treated cell suspensions assessed as improvement in larvae health index scores incubated in dark for 144 hrs at 30 degC and measured every 24 hrs. It counts as organism-based. The note with it: in vivo.
In series [3] the test system is Candida albicans. Kind of series: Fungicidal activity against Candida albicans ATCC 90028 assessed as log reduction in cell viability at 10 uM in RPMI medium in presence of sorbitol. The format is functional.
Series [4] concerns Candida albicans. Kind of series: Fungicidal activity against Candida albicans ATCC 90028 assessed as log reduction in cell viability at 10 uM in RPMI medium in absence of sorbitol. The format is functional.
Series [5] deals with Candida albicans. Nature of the series: Antibiofilm activity in Candida albicans ATCC 90028 assessed as beta-glucan uniform distribution at 20 uM after 18 hrs by Congo red staining-based confocal laser scanning microscopic analysis. The format is functional, organism-based. Summed up: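 Mature C. albicans biofilm cells were stained with 2% Congo Red to detect β-glucan exposure. They were imaged by confocal laser scanning microscopy as fluorescence and fluorescence/DIC overlays. Treated biofilms were compared with untreated control biofilm.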

Series [6] has as its system Candida albicans. Kind of series: Fungicidal activity against Candida albicans ATCC 90028 assessed as reduction in cell viability in RPMI medium in absence of sorbitol. The format is functional.
For series [7], the system named is Candida albicans. Nature of the series: Induction of apoptosis in Candida albicans ATCC 90028 protoplast assessed as necrotic cells at 20 uM after 48 hrs Annexin V-FITC/propidium iodide staining based flow cytometric analysis (reference value: 0.33 +/- 0.20%). The format is functional.
Series [8] relates to Candida albicans. Kind of series: Antifungal activity against Candida albicans ATCC 90028 assessed as reduction in cell viability at 8 uM at after 48 hrs in presence of ergosterol by XTT assay. The format is functional.
In series [9] the test system is Candida albicans. Kind of series: Antifungal activity against Candida albicans ATCC 90028 infected in Galleria mellonella larvae infected with 31 uM compound pre-treated cell suspensions assessed as melanization incubated in dark for 144 hrs at 30 degC and measured every 24 hrs (reference value: 65%). The format is functional.
Series [10] concerns Candida albicans. Kind of series: Antibiofilm activity in Candida albicans ATCC 90028 assessed as cell membrane lysis at 248 uM after 18 hrs by acridine orange/ethidium bromide staining-based confocal laser scanning fluorescence microscopic analysis. The format is functional, organism-based. Summed up:
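Unfixed biofilm cells were dual-stained in situ with acridine orange and ethidium bromide, each at 100 µg/mL. Confocal fluorescence and DIC imaging scored green AO nuclei, crescent-shaped chromatin, reddish-orange late apoptotic/necrotic cells and EB uptake, against untreated control biofilm. […]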

In series [11] the test system is Candida albicans. Nature of the series: Antifungal activity against Candida albicans ATCC 90028 infected in Galleria mellonella larvae infected with 31 uM compound pre-treated cell suspensions assessed as larvae survival incubated in dark for 144 hrs at 30 degC and measured every 24 hrs (reference value: 80%). The format is functional.
Series [12] relates to Candida albicans. Nature of the series: Induction of exochitinase release in Candida albicans ATCC 90028 assessed as p-nitrophenyl release from chitobioside substrate C at 248 uM by chitinolytic activity assay. The format is functional, organism-based.
Series [13] has as its system Galleria mellonella. Kind of series: Toxicity in Candida albicans ATCC 90028 infected Galleria mellonella larvae infected with 31 uM compound pre-treated cell suspensions assessed as improvement in larvae health index scores incubated in dark for 144 hrs at 30 degC and measured every 24 hrs. It counts as organism-based. The note with it: in vivo.
For series [14], the system named is Candida albicans. Kind of series: Induction of chitinase release in Candida albicans ATCC 90028 assessed as p-nitrophenyl release from N-acetyl-beta-D-glucosaminide at 248 uM by chitinolytic activity assay. It counts as functional, organism-based.

Converted amounts (≈) assume the structure as drawn. The source made the active and inactive calls.

In the case of `CC(Cn1cnc2c1c(=O)n(C)c(=O)n2C)OCc1cn(CCCn2nc3c(Br)c(Br)c(Br)c(Br)c3n2)nn1` (stereo not given), the EC50 in the series with CCRF-CEM was found to be 6.5 µM. The result in the series with Candida albicans [1] was inactive. Besides, the Activity entry is on record as “Toxic” in the series with Galleria mellonella [2], 93.94% in the series on Candida albicans [7] and 68% in the series with Candida albicans [8]. Moreover, the “log(activity)” value in the series on Candida albicans [3] is recorded as 6.74; in the series on Candida albicans [4] it was 6.81. Besides, the result with Candida albicans [5] was Active. Further, the MFC with Candida albicans [6] came out at 5 µM (≈ 3.97 µg/mL).

For the compound `CC(CN1c2ccccc2Sc2ccccc21)OC(=O)OC(C)Cn1cnc2c1c(=O)n(C)c(=O)n2C` (stereo not given), the Activity in the series on Candida albicans [9] is reported as 5 - 15%; with Galleria mellonella [13], “Toxic”. In addition, in the series on Candida albicans [10], the result was Active. The survival at 31 µM in the series with Candida albicans [11] amounted to 95%. Moreover, the outcome in the series with Candida albicans [12] and with Candida albicans [14] was inactive.

The EC50 is the midpoint of the concentration-response curve. Higher therefore signals a less potent agent. Usually MFC stands for the smallest concentration meeting the test's criterion for killing the fungus.
